A3A deaminase = human APOBEC3A DNA deaminase inhibition | recombinant A3A, FAM/TAMRA ssDNA deamination fluorescence | P31941 | inhibition, % at 20 µM | 330,000 tested, 0.41% active;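 active = at least 40% inhibition at 20 µM here, with at most 30% in a related deaminase screen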;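 also: plate controls were A3A with DMSO for no effect and wells lacking A3A enzyme for full effect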
PRMT1 inh = inhibitors of human PRMT1; Q99873; recombinant PRMT1, activity-based probe fluorescence polarization; inhibition, % at 2.79 µM; 370,000 tested, 1.3% active;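 active = inhibition above about 21% made by adding two undisclosed values, limit read from the data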
HCV core dimer = blocks dimerization of HCV core protein. AID 1899. TR-FRET GST/Flag-core106 dimerization, 1536-well. 300,000 tested, 0.33% active. inhibition, % at 5 µM;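 active = inhibition above the mean of all tested compounds plus 3 SD, set per screening campaign, cut at about 45% in these data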
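System: GST-tagged and Flag-tagged HCV core protein residues 1-106 / Input: core106 proteins, GST 13.5 nM and Flag 17 nM / Buffer or medium: KF-containing HEPES buffer, pH 7.45, DTT, CHAPS, BSA / Probe or stimulus: Eu-anti-GST and XL665-anti-Flag labelled anti-tag antibodies / Schedule: 4 h, 22.5 °C incubation / Technique: TR-FRET 671 and 617 nm emission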
ABHD5 PLIN5 PPI = ABHD5-PLIN5 protein interaction inhibition. Q00G26+Q8WTS1. inhibition, % at 4 µM. Split G. princeps luciferase complementation, luminescence, 4 h. 360,000 tested, 0.78% active;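 active = inhibition above the mean inhibition across every tested compound plus 3 SD, cut at about 22% in these data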;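 also: 0% = DMSO only wells and the 100% control is not disclosed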
Target sequence (Q00G26 whole entry, looked up): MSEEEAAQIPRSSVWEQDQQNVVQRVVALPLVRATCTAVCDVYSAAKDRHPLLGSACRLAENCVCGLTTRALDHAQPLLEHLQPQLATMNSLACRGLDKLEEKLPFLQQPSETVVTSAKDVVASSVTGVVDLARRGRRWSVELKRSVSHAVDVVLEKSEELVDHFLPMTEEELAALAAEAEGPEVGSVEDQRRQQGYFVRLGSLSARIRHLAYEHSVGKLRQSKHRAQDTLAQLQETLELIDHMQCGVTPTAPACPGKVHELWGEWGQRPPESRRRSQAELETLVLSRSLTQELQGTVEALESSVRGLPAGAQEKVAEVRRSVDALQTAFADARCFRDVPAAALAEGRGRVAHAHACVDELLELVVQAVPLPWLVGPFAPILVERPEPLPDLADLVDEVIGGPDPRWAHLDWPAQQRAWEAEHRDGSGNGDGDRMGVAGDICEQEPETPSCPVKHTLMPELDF
Target sequence (Q8WTS1 whole entry, looked up): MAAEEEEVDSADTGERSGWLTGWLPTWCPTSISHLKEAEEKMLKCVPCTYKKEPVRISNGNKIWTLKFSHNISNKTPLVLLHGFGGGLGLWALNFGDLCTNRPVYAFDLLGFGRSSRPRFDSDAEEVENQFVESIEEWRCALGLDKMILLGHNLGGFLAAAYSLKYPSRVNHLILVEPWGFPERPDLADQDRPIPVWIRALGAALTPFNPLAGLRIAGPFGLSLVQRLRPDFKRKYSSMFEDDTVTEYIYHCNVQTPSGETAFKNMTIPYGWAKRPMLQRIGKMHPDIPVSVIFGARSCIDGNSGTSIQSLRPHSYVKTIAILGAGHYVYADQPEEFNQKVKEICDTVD
APOBEC3G inh = APOBEC3G (human) deaminase inhibition; Q9HC16; recombinant A3G, ssDNA deamination FAM/TAMRA fluorescence; inhibition, % at 20 µM; 330,000 tested, 0.28% active; AID 493012;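 active = inhibition of at least 40% at 20 µM, with no more than 30% in the related APOBEC3A deaminase screen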;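 also: plate controls were DMSO wells with A3G for no effect and wells lacking A3G enzyme for full effect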
HCV NS3 hel inh = blocks Hepatitis C virus NS3 helicase unwinding | 290,000 tested, 0.56% active | inhibition, % at 10.9 µM | NS3 helicase DNA unwinding, Cy5 molecular beacon fluorescence;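 active = inhibition above the mean of all tested compounds plus 3 SD, set per campaign, cut at about 35% in these data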;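 also: 0% = DMSO wells and 100% = thioflavine S control wells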
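Control set: DMSO versus 110 µM thioflavine S; Material: NS3 helicase fragment of HCV; Measured by: Cy5 fluorescence at 0 and 60 min, beacon hairpin quenching; Read-out basis: percent inhibition from t60/t0 fluorescence ratio; Times: reaction time 60 min, 25 °C; Repeats: single replicate; Compound dosing: single dose, 10.9 µM nominal final, DMSO 0.8% final.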
ABHD5-PLIN5 conf = ABHD5-PLIN5 interaction inhibition, confirmed; shares compounds with ABHD5 PLIN5 PPI; biochemical ABHD5-PLIN5 interaction, luminescence; inhibition, % at 4 µM; 2,200 tested, 67% active; AID 651612; in the data active = inhibition above about 23%;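 also: 0% = DMSO vehicle wells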
HNF4 counter = counter-screen for ABHD5-PLIN5 inhibitors: HNF4 split-luciferase; shares compounds with ABHD5 PLIN5 PPI; AID 651674; HNF4 dimerization, luminescence, biochemical; inhibition, % at 4 µM; 2,200 tested, 77% active;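 active = mean inhibition across replicate wells exceeding the computed hit threshold, cut at about 13% in these data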;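 also: light from luciferase halves that rejoin when HNF4 fusion proteins dimerize; 0% = DMSO only wells and the 100% control is not given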
Numbers without * were called inactive; / = no result shown; ! = not confirmed by another sample. This is a sample that favours compounds with a hit; in the whole collection about 2.9% have one here.

SMILES | A3A deaminase | PRMT1 inh | HCV core dimer | ABHD5 PLIN5 PPI | APOBEC3G inh | HCV NS3 hel inh | ABHD5-PLIN5 conf | HNF4 counter
CCC(C)NCCOCCOc1ccc(Cl)c2ccccc12 (centres undefined) | 3 | 1 | -7 | 30* | -3 | -44 | 15 | 1
CCOc1ccc(C(=O)OC(C)C(=O)N2CCN(Cc3ccccc3)CC2)cc1 (centres undefined) | 1 | 0 | / | 0 | -4 | / | / | /
COc1ccc(C(NC(=O)/C=C/c2ccco2)c2ccc(OC)cc2)cc1 | 8 | 14 | 45 | 25* | -5 | 33 | 66* | 46*
COc1ccc(OC)c(/C=N/NC(=O)CCc2c(C)n[nH]c2C)c1 | 5 | 1 | -3 | -1 | 7 | -12 | / | /
CC(C)N(C(C)C)S(=O)(=O)c1ccc(N2CCc3ccccc3C2)nc1 | -3 | 0 | 14 | 39* | -6 | -5 | 30* | 26*
COC(=O)C1=C(C)N(Cc2ccc(C(F)(F)F)cc2)C(=NCc2ccccc2)NC1c1ccc(C(F)(F)F)cc1 (centres undefined) | / | 2 | / | / | / | / | / | /
Cc1ccccc1S(=O)Cc1ccc(C(=O)N2CCN(C(=O)c3ccco3)CC2)o1 (centres undefined) | -6 | -2 | 7 | 75* | -8 | 6 | -2 | -3
O=[N+]([O-])/C=C\c1ccc(N2CCOCC2)cc1 | 12 | 6 | 1 | 65* | 20 | / | 88* | 89*
Cc1cccc(C)c1NC(=O)C(c1ccccc1)n1c(=O)c(-c2ccco2)nc2ccccc21 (centres undefined) | / | 12 | / | 88* | / | / | 56* | 23*
O=C(O)c1ccc(C=Nn2c(-c3ccc(F)cc3)n[nH]c2=S)cc1 | / | 0 | / | / | / | / | / | /
CCCCNC(=O)C1(C)CCN1C(=O)c1ccc(F)cc1Cl (centres undefined) | / | 7 | / | -4 | / | / | / | /
CCOc1cc(CNCCO)cc(Br)c1OCc1ccccc1Cl | -3 | 3 | -12 | 28* | -7 | -103 | 12 | 0
Brc1ccc(-c2csc(N/N=C/c3ccco3)n2)cc1 | -2 | 5 | -3 | -2 | -6 | 10 | / | /
CCOC(=O)/C(=C/c1c(C)n(C)c2ccc([N+](=O)[O-])cc12)C(C)=O | -1 | 0 | 1 | 46* | -5 | 8 | 83* | 76*
Cc1nc2c(o1)CCc1ccccc1C2N1CCN(C)CC1 (centres undefined) | 10 | 6 | 1 | 57*! | -1 | -5 | 40* | 7
CCN(CC)c1ccc2c(O)cc(=O)oc2c1 | 3 | -1 | -1 | 1 | 1 | 21 | / | /
O=C(C1CCCO1)N1CCN(Cc2c(O)ccc3ccccc23)CC1 (centres undefined) | 4 | 23* | -8 | 41* | 5 | 2 | 72* | 102*
O=C1/C(=C/C=C/c2ccccc2)Oc2c1ccc(O)c2CN1CCN(CCO)CC1 | 4 | 21* | -5 | 31* | -2 | -62 | 18 | 18*
COc1ccc(/C=C/S(=O)(=O)NCc2ccc(F)cc2)c(CNC(=O)OC(C)(C)C)c1 | / | -1 | / | / | / | / | / | /
CN1CCCC1CCOC(C)(c1ccccc1)c1ccc(Cl)cc1 (centres undefined) | / | 3 | / | 25* | / | / | 33* | 17*
Cc1ccc(-c2oc3ncnc(N)c3c2-c2ccc(C)cc2)cc1 | 3 | -1 | 2 | 24* | 4 | -6 | 7 | 4
COC(=O)c1sc(NC(=O)c2cc(C)on2)nc1C | 1 | 1 | 1 | 4 | -10 | -1 | / | /
O=C1CC(N2CCOCC2)C(=O)N1Cc1ccc(N2CCCC2=O)cc1 (centres undefined) | 0 | 14 | 1 | -1 | -2 | 16 | / | /

Source: PubChem (several laboratories)
